In PMC10107792 (Chemistry (Weinheim an Der Bergstrasse, Germany), 2022):
Values joined by “and” are separate entries in the source; they are usually repeats but may differ in a detail not shown here. Identical values can stand only once.

What was measured:
MraY = conditions: read-out: MraY inhibition IC50; in vitro; ref 15c; cited from earlier work
S. aureus = conditions: ref 15c; cited from earlier work
P. aeruginosa PAO1 = type: cell-based; conditions: growth inhibition, OD 600 nm
E. coli DH5α = type: cell-based; conditions: growth inhibition, efflux-competent strain, OD 600 nm
E. coli ΔtolC = test: Growth inhibition of E. coli ΔtolC; type: cell-based; conditions: conjugate vs. non-conjugated 9, E. coli ΔtolC
MraY from S. aureus = molecular target: T1, MraY from S. aureus (Staphylococcus aureus, UniProt Q2FZ93); type: biochemical
T1 sequence (Q2FZ93 1-321): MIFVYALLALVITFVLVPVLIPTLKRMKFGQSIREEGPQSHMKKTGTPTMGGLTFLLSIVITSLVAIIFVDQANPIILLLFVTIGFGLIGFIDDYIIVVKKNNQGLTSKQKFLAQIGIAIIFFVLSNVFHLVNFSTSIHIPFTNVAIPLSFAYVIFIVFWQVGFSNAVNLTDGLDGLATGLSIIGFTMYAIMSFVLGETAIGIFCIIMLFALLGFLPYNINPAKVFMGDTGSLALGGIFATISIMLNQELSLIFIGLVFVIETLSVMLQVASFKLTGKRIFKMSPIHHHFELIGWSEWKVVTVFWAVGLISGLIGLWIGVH
In short: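 S. aureus MraY crude membranes (final total protein ~1 mg/mL) with 50 μM undecaprenyl phosphate and 7.5 μM dansylated Park's nucleotide in 100 mM Tris-HCl pH 7.5, 200 mM KCl, 10 mM MgCl2, 0.1% Triton X-100. Fluorescence followed over time (ex 355/em 520 nm). Rate from 0–2 min linear regression; sigmoidal fit against log concentration gives IC50 ± SD. Variant: membranes pretreated with 1 mM diamide, 0 °C, 20 min (final 50 μM).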

Row | SMILES | IC50 (MraY) [nM] | antibacterial activity against S. aureus (S. aureus) | IC50 (P. aeruginosa PAO1) (P. aeruginosa PAO1) [µg/mL] | IC50 (E. coli DH5α) (E. coli DH5α) [µg/mL] | fold increase of antibacterial activity relative to 9 (E. coli ΔtolC) | IC50 (MraY from S. aureus)
1 | CO[C@H]1[C@H](O[C@H]([C@H]2O[C@@H](n3ccc(=O)[nH]c3=O)[C@H](O)[C@@H]2O)[C@H](NCCCNC(=O)[C@@H](NC(=O)[C@@H](NC(=O)N[C@H](C(=O)O)C(C)C)[C@@H]2CCNC(=N)N2)[C@@H](OC(=O)CCCCCCCCCCCCC(C)C)C(C)C)C(=O)O)O[C@H](CN)[C@H]1O [Compound 5, muraymycin B8] | 0.004 ± 0.0007 | promising antibacterial activity |  |  |  | 
2 | CC(=O)Oc1cccc(C(=O)N[C@H]2COC(=O)[C@@H](NC(=O)c3cccc(OC(C)=O)c3OC(C)=O)[C@H](CCCNC(=O)CCSSCCCCCCCCCCC(=O)NC[C@H](NC(=O)[C@H](CCCCN)NC(=O)N[C@H](C(=O)O)C(C)C)C(=O)NCCCN[C@@H](C[C@H]3O[C@@H](n4ccc(=O)[nH]c4=O)[C@H](O)[C@@H]3O)C(=O)O)OC(=O)[C@@H](NC(=O)c3cccc(OC(C)=O)c3OC(C)=O)COC2=O)c1OC(C)=O [(AcO)EntKL‐SS‐9] |  |  | >100 | >100 | ca. 11 fold | 123 nM and 89 nM
